Data: ChEMBL document CHEMBL2396536, “Curcuminoids block TGF-β signaling in human breast cancer cells and limit osteolysis in a murine model of breast cancer bone metastasis” (J Nat Prod, 2013)
Active and inactive are the calls of the source. No cut-off for these calls is given here.

Key:
[1] = tested on: Mus musculus; assay: Toxicity in human MDA-MB-231 cells xenografted athymic nude mouse left cardiac ventricle assessed as effect on spleen weight at 50 mg/kg, ip administered every other day for 3 weeks (reference value: 0.134 +/- 0.02 gram); format: organism-based; set-up: dose 50 mg/kg, route intraperitoneal; conditions: in vivo, 504 h
[2] = tested on: MDA-MB-231; assay: Cytotoxicity against human MDA-MB-231 cells assessed as cell viability by MTT assay; format: cell-based
Method in brief: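 MDA-MB-231 plated at 5 × 10^4 cells/cm2 and held overnight in DMEM with 10% FBS at 37°C and 5% CO2. Pre-incubated 4 h with compound in 2% FBS DMEM, then medium refreshed with TGF-β1 (5 ng/mL) for 24 h. Cell number read by MTT reduction.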

[3] = tested on: Mus musculus; assay: Toxicity in human MDA-MB-231 cells xenografted athymic nude mouse left cardiac ventricle assessed as effect on platelets at 25 mg/kg, ip administered every other day for 3 weeks (reference value: 513 +/- 54 K/uL); format: organism-based, Heart; set-up: dose 25 mg/kg, route intraperitoneal; conditions: in vivo, 504 h
[4] = tested on: MDA-MB-231; assay: Inhibition of osteolytic bone metastases in human MDA-MB-231 cells xenografted in athymic nude mouse left cardiac ventricle assessed as effect on tumor burden at 25 to 50 mg/kg, ip administered every other day for 3 weeks by histological analysis; format: functional, organism-based; conditions: Heart left ventricle
Method in brief: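 Intracardiac MDA-MB-231 model in female nude mice, dosed ip every other day for 21 days, n = 11/group. Hindlimbs harvested day 21, formalin-fixed and EDTA-decalcified. Tumor area measured blinded on mid-sagittal 5 μm H&E sections of tibiae and femora at 10x magnification.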

[5] = tested on: Mus musculus; assay: Toxicity in human MDA-MB-231 cells xenografted athymic nude mouse left cardiac ventricle assessed as effect on spleen weight at 25 mg/kg, ip administered every other day for 3 weeks (reference value: 0.134 +/- 0.02 gram); format: organism-based; set-up: dose 25 mg/kg, route intraperitoneal; conditions: in vivo, 504 h
[6] = tested on: Mus musculus; assay: Toxicity in human MDA-MB-231 cells xenografted athymic nude mouse left cardiac ventricle assessed as effect on alanine aminotransferase at 50 mg/kg, ip administered every other day for 3 weeks (reference value: 7.04 +/- 2.2 U/L); format: organism-based, Heart; set-up: dose 50 mg/kg, route intraperitoneal; conditions: in vivo, 504 h
[7] = biological target: MAP kinase p38 (Homo sapiens) (UniProt O15264+Q15759+Q16539+P53778); assay: Inhibition of TGF-beta-induced p38 phosphorylation in human MDA-MB-231 cells treated 12 hrs before TGF-beta challenge measured after 1 hr by Western blotting; format: cell-based
Method in brief: (§1)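 Subconfluent MDA-MB-231 pre-treated 12 h with compound (80 μM), then TGF-β (5 ng/mL) for 1 h. RIPA whole-cell lysates (18 μg) run on SDS-PAGE and transferred to PVDF. Probed with rabbit anti-phospho-Smad2, phospho-Smad3, phospho-p38 or Ets-1 (1:1000, overnight, 4 °C). β-actin used as loading control. Chemiluminescent detection; three independent experiments.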

[8] = tested on: Mus musculus; assay: Toxicity in human MDA-MB-231 cells xenografted athymic nude mouse left cardiac ventricle assessed as effect on liver weight at 50 mg/kg, ip administered every other day for 3 weeks (reference value: 1 +/- 0.10 gram); format: organism-based, Heart; set-up: dose 50 mg/kg, route intraperitoneal; conditions: in vivo, 504 h
[9] = tested on: MDA-MB-231; assay: Inhibition of osteolytic bone metastases in human MDA-MB-231 cells xenografted in athymic nude mouse left cardiac ventricle assessed as improvement in host survival at 25 to 50 mg/kg, ip administered every other day for 3 weeks measured on day 16 relative to vehicle-treated control; format: functional, organism-based; conditions: Heart left ventricle
Method in brief: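 Intracardiac MDA-MB-231 nude mice (n = 11/group) dosed ip every other day for 3 weeks. Survival shown by Kaplan–Meier and analyzed by logrank test with post-hoc logrank test for trend.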

[10] = tested on: MDA-MB-231; assay: Inhibition of osteolytic bone metastases in human MDA-MB-231 cells xenografted in athymic nude mouse left cardiac ventricle assessed as reduction of bone lysis at 25 to 50 mg/kg, ip administered every other day for 3 weeks measured on day 21; format: functional, Heart left ventricle; conditions: dose mg/kg 25-50; route intraperitoneal
Method in brief: (§2)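 Four-week female athymic nude mice inoculated with 1 × 10^5 MDA-MB-231 cells in 0.1 mL PBS into the left cardiac ventricle. Dosed ip at 25 or 50 mg/kg or vehicle every other day from day 1 for 21 days, n = 11/group. Lytic lesion area quantified on radiographs on days 12, 16 and 21. Two-way ANOVA with Bonferroni.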

[11] = tested on: Mus musculus; assay: Toxicity in human MDA-MB-231 cells xenografted athymic nude mouse left cardiac ventricle assessed as effect on white blood cells at 50 mg/kg, ip administered every other day for 3 weeks (reference value: 5.84 +/- 1.3 K/uL); conditions: in vivo, 504 h
[12] = tested on: MDA-MB-231; assay: Inhibition of TGF-beta-induced PTHrP secretion in human MDA-MB-231 cells at 100 uM treated 4 hrs before TGF-beta challenge measured after 24 hrs by radioimmunoassay; format: functional, cell-based
Method in brief: (§3)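 MDA-MB-231 plated at 5 × 10^4 cells/cm2 and held overnight in DMEM with 10% FBS. Pre-treated 4 h with compound (0.1–100 μM in methods; 0.1–300 μM in legend) in 2% FBS, then recombinant human TGF-β1 (5 ng/mL) or medium alone for 24 h. PTHrP measured in conditioned media by radioimmunoassay, n = 4 wells/group. IC50 from four-parameter logistic fit.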

[13] = tested on: Mus musculus; assay: Toxicity in human MDA-MB-231 cells xenografted athymic nude mouse left cardiac ventricle assessed as effect on alanine aminotransferase at 25 mg/kg, ip administered every other day for 3 weeks (reference value: 7.04 +/- 2.2 U/L); format: organism-based, Heart; set-up: dose 25 mg/kg, route intraperitoneal; conditions: in vivo, 504 h
[14] = tested on: MDA-MB-231; assay: Inhibition of TGF-beta-induced Ets-1 expression in human MDA-MB-231 cells treated 12 hrs before TGF-beta challenge measured after 1 hr by Western blotting
[15] = tested on: MDA-MB-231; assay: Inhibition of osteolytic bone metastases in human MDA-MB-231 cells xenografted in athymic nude mouse left cardiac ventricle assessed as reduction of bone-tumor interface at 25 mg/kg, ip administered every other day for 3 weeks; format: functional; conditions: MDA-MB-231, Heart left ventricle, 504 h, route intraperitoneal
Method in brief: (§4)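 Intracardiac MDA-MB-231 model in nude mice, dosed ip every other day for 21 days. Mid-sagittal tibia and femur sections TRAP-stained. TRAP+ multinucleated (>3 nuclei) cells counted at 40x along the tumor-bone interface. Expressed as osteoclasts per mm of interface.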

[16] = tested on: Mus musculus; assay: Toxicity in human MDA-MB-231 cells xenografted athymic nude mouse left cardiac ventricle assessed as effect on platelets at 50 mg/kg, ip administered every other day for 3 weeks (reference value: 513 +/- 54 K/uL); format: organism-based, Heart; set-up: dose 50 mg/kg, route intraperitoneal; conditions: in vivo, 504 h
[17] = tested on: MDA-MB-231; assay: Inhibition of osteolytic bone metastases in human MDA-MB-231 cells xenografted in athymic nude mouse left cardiac ventricle assessed as reduction of bone-tumor interface at 50 mg/kg, ip administered every other day for 3 weeks; format: functional; conditions: MDA-MB-231, Heart left ventricle, 504 h, route intraperitoneal; method in brief: as §4
[18] = tested on: Mus musculus; assay: Toxicity in human MDA-MB-231 cells xenografted athymic nude mouse left cardiac ventricle assessed as effect on white blood cells at 25 mg/kg, ip administered every other day for 3 weeks (reference value: 5.84 +/- 1.3 K/uL); conditions: in vivo, 504 h
[19] = tested on: Mus musculus; assay: Toxicity in human MDA-MB-231 cells xenografted athymic nude mouse left cardiac ventricle assessed as effect on liver weight at 25 mg/kg, ip administered every other day for 3 weeks (reference value: 1 +/- 0.10 gram); format: organism-based, Heart; set-up: dose 25 mg/kg, route intraperitoneal; conditions: in vivo, 504 h
[20] = tested on: MDA-MB-231; assay: Inhibition of osteolytic bone metastases in human MDA-MB-231 cells xenografted in athymic nude mouse left cardiac ventricle assessed as improvement in body weight at 25 to 50 mg/kg, ip administered every other day for 3 weeks measured on day 16 relative to vehicle-treated control; format: functional, organism-based; conditions: Heart left ventricle
[21] = biological target: Mothers against decapentaplegic homolog 3 (Homo sapiens) (UniProt P84022); assay: Inhibition of TGF-beta-induced Smad3 phosphorylation in human MDA-MB-231 cells treated 12 hrs before TGF-beta challenge measured after 1 hr by Western blotting; format: cell-based; method in brief: as §1
Sequence of Mothers against decapentaplegic homolog 3 (Homo sapiens) (P84022 2-425 limits assumed): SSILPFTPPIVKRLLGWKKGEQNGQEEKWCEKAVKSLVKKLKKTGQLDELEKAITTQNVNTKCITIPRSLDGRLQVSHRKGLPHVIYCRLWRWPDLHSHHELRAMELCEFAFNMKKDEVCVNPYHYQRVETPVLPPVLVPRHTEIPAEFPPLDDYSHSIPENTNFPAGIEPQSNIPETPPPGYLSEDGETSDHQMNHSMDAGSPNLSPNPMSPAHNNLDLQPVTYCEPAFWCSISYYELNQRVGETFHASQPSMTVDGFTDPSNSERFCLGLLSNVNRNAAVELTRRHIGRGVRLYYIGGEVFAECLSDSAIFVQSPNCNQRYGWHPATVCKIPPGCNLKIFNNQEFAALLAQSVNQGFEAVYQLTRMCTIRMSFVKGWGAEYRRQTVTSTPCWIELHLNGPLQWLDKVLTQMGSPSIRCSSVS

[22] = tested on: Mus musculus; assay: Toxicity in human MDA-MB-231 cells xenografted athymic nude mouse left cardiac ventricle assessed as effect on hematocrit at 50 mg/kg, ip administered every other day for 3 weeks (reference value: 30.2 +/- 1.5%); format: organism-based, Heart; set-up: dose 50 mg/kg, route intraperitoneal; conditions: in vivo, 504 h
[23] = tested on: MDA-MB-231; assay: Inhibition of TGF-beta-induced PTHrP secretion in human MDA-MB-231 cells treated 4 hrs before TGF-beta challenge measured after 24 hrs by radioimmunoassay; format: functional, cell-based; conditions: for minimal effective concentration: read-out: MEC; method in brief: as §3
[24] = tested on: Mus musculus; assay: Toxicity in human MDA-MB-231 cells xenografted athymic nude mouse left cardiac ventricle assessed as effect on hematocrit at 25 mg/kg, ip administered every other day for 3 weeks (reference value: 30.2 +/- 1.5%); format: organism-based, Heart; set-up: dose 25 mg/kg, route intraperitoneal; conditions: in vivo, 504 h
[25] = tested on: Mus musculus; assay: Effect on orthotopic tumor mass in human MDA-MB-231 cells xenografted athymic nude mouse mammary fat pad at 25 to 50 mg/kg, ip administered every other day for 3 weeks
[26] = tested on: Mus musculus; assay: Toxicity in human MDA-MB-231 cells xenografted athymic nude mouse left cardiac ventricle assessed as effect on bone-forming osteoblast cell at 25 to 50 mg/kg, ip administered every other day for 3 weeks; format: organism-based, Heart; set-up: dose 25-50 mg/kg, route intraperitoneal; conditions: in vivo, 504 h
[27] = biological target: Mothers against decapentaplegic homolog 2 (Homo sapiens) (UniProt Q15796); assay: Inhibition of TGF-beta-induced Smad2 phosphorylation in human MDA-MB-231 cells treated 12 hrs before TGF-beta challenge measured after 1 hr by Western blotting; format: cell-based; method in brief: as §1
Sequence of Mothers against decapentaplegic homolog 2 (Homo sapiens) (Q15796 whole entry): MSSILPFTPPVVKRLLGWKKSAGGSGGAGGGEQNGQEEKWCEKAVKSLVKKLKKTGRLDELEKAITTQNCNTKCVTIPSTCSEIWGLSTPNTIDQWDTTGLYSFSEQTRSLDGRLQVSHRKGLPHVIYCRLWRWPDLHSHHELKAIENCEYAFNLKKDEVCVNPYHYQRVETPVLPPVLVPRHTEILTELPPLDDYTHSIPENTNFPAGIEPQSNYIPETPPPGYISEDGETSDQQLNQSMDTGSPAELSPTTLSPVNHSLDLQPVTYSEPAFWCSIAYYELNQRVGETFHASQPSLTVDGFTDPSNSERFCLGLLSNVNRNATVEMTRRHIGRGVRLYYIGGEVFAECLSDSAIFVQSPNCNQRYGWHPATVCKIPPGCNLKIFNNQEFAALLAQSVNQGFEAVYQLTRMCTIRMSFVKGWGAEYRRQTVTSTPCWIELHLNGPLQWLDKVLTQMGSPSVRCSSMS

[28] = tested on: MDA-MB-231; assay: Inhibition of osteolytic bone metastases in human MDA-MB-231 cells xenografted in athymic nude mouse left cardiac ventricle assessed as reduction in lytic bone lesion area at 25 to 50 mg/kg, ip administered every other day for 3 weeks measured on day 21 relative to control; format: functional, Heart left ventricle; conditions: dose mg/kg 25-50; route intraperitoneal; method in brief: as §2
[29] = tested on: MDA-MB-231; assay: Inhibition of osteolytic bone metastases in human MDA-MB-231 cells xenografted in athymic nude mouse left cardiac ventricle assessed as reduction in lytic bone lesion area at 25 to 50 mg/kg, ip administered every other day for 3 weeks measured on day 16 relative to control; format: functional, Heart left ventricle; conditions: dose mg/kg 25-50; route intraperitoneal; method in brief: as §2

COc1cc(/C=C/C(=O)CC(=O)/C=C/c2ccc(O)c(OC)c2)ccc1O [CURCUMIN]
Activity [1]: 0.139 g | MTC [2]: 82 µM | Activity [3]: 485 K/uL | inhibition [4]: inactive | Activity [5]: 0.129 g | Activity [6]: 5.02 U/L | inhibition [7]: inactive | Activity [8]: 1.1 g | Activity [9]: Active | inhibition (INH) [10]: >50% | Activity [11]: 6.83 K/uL | inhibition [12]: Active | Activity [13]: 7.13 U/L | inhibition [14]: Active | inhibition in vivo at 25 mg/kg [15]: 53% | Activity [16]: 589 K/uL | inhibition in vivo at 50 mg/kg [17]: 48% | Activity [18]: 4.69 K/uL | Activity [19]: 0.987 g | Activity [20]: Active | inhibition [21]: Active | Activity [22]: 31.1% | IC50 [23]: 24 µM | inhibition [23]: Dose-dependent effect | minimal effective concentration [23]: 13 µM | Activity [24]: 30.6% | Activity [25]: inactive | Activity [26]: Non-toxic | inhibition [27]: Active | inhibition (INH) [28]: 57% | inhibition (INH) [29]: 51%

COc1cc(/C=C/C(O)=C/C(=O)/C=C/c2ccc(O)cc2)ccc1O [DEMETHOXYCURCUMIN]
Activity [1]: 0.139 g | MTC [2]: 82 µM | Activity [3]: 485 K/uL | inhibition [4]: inactive | Activity [5]: 0.129 g | Activity [6]: 5.02 U/L | inhibition [7]: inactive | Activity [8]: 1.1 g | Activity [9]: Active | inhibition (INH) [10]: >50% | Activity [11]: 6.83 K/uL | inhibition [12]: Active | Activity [13]: 7.13 U/L | inhibition [14]: Active | inhibition in vivo at 25 mg/kg [15]: 53% | Activity [16]: 589 K/uL | inhibition in vivo at 50 mg/kg [17]: 48% | Activity [18]: 4.69 K/uL | Activity [19]: 0.987 g | Activity [20]: Active | inhibition [21]: Active | Activity [22]: 31.1% | IC50 [23]: 24 µM | inhibition [23]: Dose-dependent effect | minimal effective concentration [23]: 13 µM | Activity [24]: 30.6% | Activity [25]: inactive | Activity [26]: Non-toxic | inhibition [27]: Active | inhibition (INH) [28]: 57% | inhibition (INH) [29]: 51%
